Measured values from publication PMC4774891 (Pharmaceutical research, 2015).

How the values were obtained:
In vitro drug release = type: physicochemical; details: PBS 1% Volpo pH 6.8, 37°C
Summary of the method: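 Equal drug amounts (free drug, spray-dried formulation, or physical mixture) suspended in 500 ml PBS with 1% Volpo, pH 6.8. USP type II paddle, 50 rpm, 37±0.5°C, followed over 48 h.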

[1] = Oral pharmacokinetic study; type: in vivo, Sprague Dawley rats; details: rat
[2] = test system: A431 epidermoid carcinoma subcutaneous xenograft; experiment: Anticancer study in A431 subcutaneous xenograft model; type: in vivo, Nu/nu mice; details: 50 mg/kg daily orally, 4 weeks; vehicle control 6663.01 ±1113.23
A431 tumors = experiment: IHC analysis of A431 tumors; type: in vivo, Nu/nu mice; details: untreated control 34.00±6.26
VEGF = VEGF estimation by ELISA in serum and tumor lysates; type: in vivo, Nu/nu mice
Chronic toxicity = type: in vivo; details: 4 weeks daily oral
[3] = free drug; cited from earlier work
[4] = Caco-2 permeability study; details: human, Caco-2, pH 5.8
[5] = Sprague Dawley, plasma, po, 50 mg/kg

| average permeability (paracellular control) (Caco-2 cell monolayers) [×10⁻⁶ cm/s] | Compound | drug released after 48 h (In vitro drug release) [%] | CL ([1]; 50 mg/kg orally) [mL/day/kg] | Vss ([1]; 50 mg/kg orally) [L/kg] | maximum plasma concentration (approximate molar) ([1]; 50 mg/kg orally) | AUC(0-inf) [1, 5] [ng·h/mL] | Cmax [1, 5] [ng/mL] | MRT [1, 5] [h] | Tmax [1, 5] [h] | half-life [1, 5] [h] | final tumor volume [2] [mm^3] | cleaved caspase 3 positive apoptotic cells/field (A431 tumors) [cells/field] | VEGF level in serum (VEGF; serum, control 572.90±38.51) [pg/mL] | VEGF level in tumor lysates (VEGF; tumor lysates, control 355.35± 49.93) [pg/mg protein] | body weight change (Chronic toxicity) | aqueous solubility [3] | Papp A→B at 120 min, 100 μM [4] [×10⁻⁶ cm/s] |
| --- | --- | --- | --- | --- | --- | --- | --- | --- | --- | --- | --- | --- | --- | --- | --- | --- | --- |
| – | COc1cc2ncnc(Nc3ccc(F)c(Cl)c3)c2cc1OCCCN1CCOCC1 [Gef free drug, Gefitinib] | 16 | 1.9 ± 0.0408 | 0.00045 ± 0.00022 | approximately 0.55 μM | 1340 ± 244 | 248 ± 89.5 | 8.85 ± 1.83 | 1.25 ± 0.25 | 7.46 ± 1.75 | 3534.49±896.16 | 145.33±28.44 | 336.40 ± 55.84 | 175.65±25.76 | no change in the body weights | less than 1 mg/ml | 0.34 ± 0.09 |
| < 0.15 | lucifer yellow | – | – | – | – | – | – | – | – | – | – | – | – | – | – | – | – |
